# Measured values pooled from the literature.
# Each line is one published result; the experiments were not run side by side.
# Effect on: binding
# Tumor necrosis factor receptor superfamily member 9: Tumor necrosis factor receptor superfamily member 9 (Homo sapiens, UniProt Q07011)
# MET: Hepatocyte growth factor receptor (MET, Homo sapiens, UniProt P08581)
SMILES,target,assay,setting,Kd [µM]
CC(C)C[C@H](NC(=O)[C@@H]1CCCN1C(=O)[C@H](Cc1ccccc1)NC(=O)[C@H](CCC(=O)O)NC(=O)[C@@H](N)CC(N)=O)C(=O)N[C@@H](CS)C(=O)N[C@@H](CO)C(=O)N[C@@H](CC(C)C)C(=O)N1CCC[C@H]1C(=O)N[C@@H](CCC(=O)O)C(=O)NCC(=O)O,"Ubiquitin carboxyl-terminal hydrolase 7 (USP7, Homo sapiens, UniProt Q93009)",ITC,pH 8,118
OC[C@H]1OC(O)[C@H](O)[C@@H](O)[C@@H]1O (stereo partly shown),"Hexokinase-4 (GCK, Homo sapiens, UniProt P35557)",stopped-flow,,5000
CCCC[C@@H]1NC(=O)[C@H](Cc2ccc(O)cc2)NC(=O)[C@@H]2CCCN2C(=O)[C@H](CC(=O)O)NC(=O)[C@H](C)NC(=O)[C@H](Cc2ccccc2)NC(=O)[C@@H]2CSCCC(=O)N3CN(CN(C3)C(=O)CCSC[C@@H](C(=O)N[C@@H](C)C(N)=O)NC1=O)C(=O)CCSC[C@H](NC(C)=O)C(=O)N[C@@H](CC(C)(C)C)C(=O)N1CCC[C@H]1C(=O)N[C@@H](CCC(=O)O)C(=O)N[C@H](CCCCNC(=O)CCc1cn(CCOCCOCCOCCOCCOCCC(=O)N[C@H]3CSCCC(=O)N4CN5CN(C4)C(=O)CCSC[C@H](NC(=O)CNC(=O)[C@H](Cc4ccccc4)NC(=O)[C@@H]4CCCN4C3=O)C(=O)N[C@@H](CCSC)C(=O)N[C@@H](CCCCNC(=N)N)C(=O)N[C@@H](CC(=O)O)C(=O)N[C@@H](Cc3c[nH]c4ccccc34)C(=O)N[C@@H](CO)C(=O)N[C@@H]([C@@H](C)O)C(=O)N3CCC[C@H]3C(=O)N3C[C@H](O)C[C@H]3C(=O)N[C@@H](Cc3c[nH]c4ccccc34)C(=O)N[C@H](C(N)=O)CSCCC5=O)nn1)C(=O)N1CCC[C@H]1C(=O)N[C@@H](Cc1ccc(O)cc1)C(=O)N2,Tumor necrosis factor receptor superfamily member 9,SPR,,0.0037
CCCCC1(CCCCCCCCCCCCC(=O)O)OCC(C)(C)N1[O] (stereo not shown),"kcsA (Streptomyces lividans, UniProt P0A334)",,,0.1 to 1
CC(c1ccccc1Cl)n1cc(-c2cc(F)cc(F)c2)c(=O)[nH]c1=O (stereo not shown),MET,,,39.8
CCCC[C@@H]1NC(=O)[C@H](Cc2ccc(O)cc2)NC(=O)[C@@H]2CCCN2C(=O)[C@H](CC(=O)O)NC(=O)[C@H](C)NC(=O)[C@H](Cc2ccccc2)NC(=O)[C@@H]2CSCCC(=O)N3CN(CN(C3)C(=O)CCSCCC(=O)N[C@@H](CC(C)(C)C)C(=O)N3CCC[C@H]3C(=O)N[C@@H](CCC(=O)O)C(=O)N[C@H](CCCCNC(=O)CCc3cn(CCOCCOCCOCCOCCOCCC(=O)N[C@H]4CSCCC(=O)N5CN6CN(C5)C(=O)CCSC[C@H](NC(=O)[C@@H](CC(=O)O)NC(=O)[C@H](Cc5cccc7ccccc57)NC(=O)[C@@H]5CCCN5C4=O)C(=O)N[C@@H](CCSC)C(=O)N[C@@H](CCCCNC(=N)N)C(=O)N[C@@H](CC(=O)O)C(=O)N[C@@H](Cc4c[nH]c5ccccc45)C(=O)N[C@@H](CO)C(=O)N[C@@H]([C@@H](C)O)C(=O)N4CCC[C@H]4C(=O)N4C[C@H](O)C[C@H]4C(=O)N[C@@H](Cc4c[nH]c5ccccc45)C(=O)N[C@H](C(N)=O)CSCCC6=O)nn3)C(=O)N3CCC[C@H]3C(=O)N[C@@H](Cc3ccc(O)cc3)C(=O)N2)C(=O)CCSCCNC1=O,Tumor necrosis factor receptor superfamily member 9,SPR,,0.049
CC(c1ccccc1)n1cc(-c2ccccn2)c(=O)[nH]c1=O (stereo not shown),MET,,,5.01
CN1CN(c2ccccc2)C2(CCN(CCCC(=O)c3ccc(F)cc3)CC2)C1=O,"D(2) dopamine receptor (Drd2, Rattus norvegicus, UniProt P61169)",radioligand,cell membranes,9e-05
C[C@@H](c1ccccc1)n1cc(-c2cc(F)cc(F)c2)c(=O)[nH]c1=O,MET,,,1
CCCC[C@@H]1NC(=O)[C@H](Cc2ccc(O)cc2)NC(=O)[C@@H]2CCCN2C(=O)[C@H](CC(=O)O)NC(=O)[C@H](C)NC(=O)[C@H](Cc2ccccc2)NC(=O)[C@@H]2CSCCC(=O)N3CN(CN(C3)C(=O)CCSC[C@H](NC(C)=O)C(=O)N[C@@H](CC(C)(C)C)C(=O)N3CCC[C@H]3C(=O)N[C@@H](CCC(=O)O)C(=O)N[C@H](CCCCNC(=O)CCc3cn(CCOCCOCCOCCOCCOCCC(=O)N[C@H]4CSCCC(=O)N5CN6CN(C5)C(=O)CCSC[C@H](NC(=O)[C@@H](CC(=O)O)NC(=O)[C@H](Cc5cccc7ccccc57)NC(=O)[C@@H]5CCCN5C4=O)C(=O)N[C@@H](CCSC)C(=O)N[C@@H](CCCCNC(=N)N)C(=O)N[C@@H](CC(=O)O)C(=O)N[C@@H](Cc4c[nH]c5ccccc45)C(=O)N[C@@H](CO)C(=O)N[C@@H]([C@@H](C)O)C(=O)N4CCC[C@H]4C(=O)N4C[C@H](O)C[C@H]4C(=O)N[C@@H](Cc4c[nH]c5ccccc45)C(=O)N[C@H](C(N)=O)CSCCC6=O)nn3)C(=O)N3CCC[C@H]3C(=O)N[C@@H](Cc3ccc(O)cc3)C(=O)N2)C(=O)CCSCCNC1=O,Tumor necrosis factor receptor superfamily member 9,SPR,,0.03
